Laboratory results: ChEMBL document CHEMBL5108036, “A concise SAR-analysis of antimicrobial cationic amphipathic barbiturates for an improved activity-toxicity profile” (Eur J Med Chem, 2022)
Values after ≈ are worked out from the molar mass of the structure shown. Active and inactive are the calls of the source. The calls are words filed in the database; no cut-off is given here.

Columns and labels:
Bacillus subtilis [1] = test: Disruption of inner membrane integrity in Bacillus subtilis 168 ATCC 23857 measured by luciferase based bioluminescence assay; assay type: functional
How it was run: (§1)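 Biosensor strains express click-beetle luciferase (lucGR), whose light output needs externally added D-luciferin; light rises when a damaged membrane lets substrate in. Cell suspension with 1 mM D-luciferin is added to the analytes, and luminescence is read every second for 180 s. Signal is normalized to an untreated water control. Cell density is about 100-fold that of the MIC assay, with at least three independent experiments.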

Escherichia coli [2] = test: Disruption of inner membrane integrity in Escherichia coli K12 (ATCC MC1061) transfected with pCGLS-1 measured by luciferase based bioluminescence assay; assay type: functional; how it was run: as §1
Staphylococcus aureus = test: Antibacterial activity against Staphylococcus aureus ATCC 9144 incubated for 48 hrs and measured by broth microdilution assay; assay type: functional
How it was run: (§2)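 MICs in µg/mL were measured against the reference strains S. aureus ATCC 9144, B. subtilis 168, E. coli ATCC 25922 and P. aeruginosa ATCC 27853. Compounds were tested as di-TFA salts.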

[3] = Solubility in pure water; assay type: physicochemical
[4] = Selectivity index, ratio HC50 for hemolytic activity in human RBC to MIC for antibacterial activity against Staphylococcus aureus ATCC 9144; assay type: toxicity; conditions: human red blood cells (erythrocytes)
How it was run: (§3)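 SI is the ratio of RBC lysis EC50 to MIC for each reference strain.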

Bacillus subtilis [5] = test: Antibacterial activity against Bacillus subtilis 168 incubated for 48 hrs and measured by broth microdilution assay; assay type: functional; how it was run: as §2
[6] = Selectivity index, ratio HC50 for hemolytic activity in human RBC to MIC for antibacterial activity against Escherichia coli ATCC 25922; assay type: toxicity; conditions: human red blood cells (erythrocytes); how it was run: as §3
[7] = Selectivity index, ratio HC50 for hemolytic activity in human RBC to MIC for antibacterial activity against Pseudomonas aeruginosa ATCC 27853; assay type: toxicity; conditions: human red blood cells (erythrocytes); how it was run: as §3
Pseudomonas aeruginosa = test: Antibacterial activity against Pseudomonas aeruginosa ATCC 27853 incubated for 48 hrs and measured by broth microdilution assay; assay type: functional; how it was run: as §2
Erythrocyte = test: (§4) Hemolytic activity in human RBC measured after 1 hr by microplate reader method; assay type: toxicity, cell-based; conditions: erythrocyte
How it was run: (§5)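 Human red blood cell lysis was used as the cytotoxicity read-out, expressed as EC50 in µg/mL. The highest concentration tested was 500 µM. Compounds were tested as di-TFA salts.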

[8] = Selectivity index, ratio HC50 for hemolytic activity in human RBC to MIC for antibacterial activity against Bacillus subtilis 168; assay type: toxicity; conditions: human red blood cells (erythrocytes); how it was run: as §3
Escherichia coli [9] = test: Antibacterial activity against Escherichia coli ATCC 25922 incubated for 48 hrs and measured by broth microdilution assay; assay type: functional; how it was run: as §2
Escherichia coli [10] = test: Disruption of inner membrane integrity in Escherichia coli K12 (ATCC MC1061) transfected with pCGLS-1 at 6.4 to 12.8 times MIC measured by luciferase based bioluminescence assay; assay type: functional, organism-based; conditions: DDE = dose-dependent effect
How it was run: (§6)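 Membrane integrity was read with click beetle lucGR luciferase biosensor strains. Cell suspension containing 1 mM D-luciferin was added to the analytes. Luminescence was read every second for 180 s, normalized to an untreated water control and reported as RLU. At least three independent experiments were run.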

Escherichia coli [11] = test: Disruption of outer membrane integrity in Escherichia coli K12 (ATCC MC1061) transfected with pCGLS-1 at 3.2 ug/ml measured by NPN based fluorescence assay; assay type: functional, organism-based; conditions: dose 3.2 µg/ml, DDE = dose-dependent effect
How it was run: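 E. coli K12 outer membrane permeability was measured by 1-N-phenylnaphthylamine uptake. Cell suspension with 20 µM NPN was added to the analytes. Fluorescence was read every second for 180 s, normalized to an untreated water control and reported as RFU. At least three independent experiments were run.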

Bacillus subtilis [12] = test: Antibacterial activity against Bacillus subtilis 168 (ATCC 23857) expressing lux operon in sacA locus (PliaG) assessed as decrease in bacterial viability at 3.2 to 51.2 ug/ml; assay type: functional, organism-based; conditions: dose 3.2-51.2 µg/ml
How it was run: (§7)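 Biosensor strains (B. subtilis 168; E. coli K12) carry the Photorhabdus luminescens lux operon, so no substrate is added. Cell suspension, about 100-fold denser than in the MIC assay, was added to the analytes. Light was read every second for 180 s, normalized to an untreated water control and reported as RLU. At least three independent experiments were run.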

Bacillus subtilis [13] = test: Disruption of inner membrane integrity in Bacillus subtilis 168 (ATCC 23857) at 1.56 to 50 ug/ml measured by luciferase based bioluminescence assay; assay type: functional, organism-based; conditions: dose 1.56-50 µg/ml; how it was run: as §6
Escherichia coli [14] = test: Antibacterial activity against Escherichia coli K12 (ATCC MC1061) transfected with pCGLS-1 assessed as decrease in bacterial viability at 3.2 to 51.2 ug/ml; assay type: functional, organism-based; conditions: dose 3.2-51.2 µg/ml; how it was run: as §7
[15] = as §4; assay type: toxicity, cell-based, Erythrocyte; conditions: human, human red blood cells (erythrocytes); how it was run: as §5
Escherichia coli [16] = test: Antibacterial activity against in Escherichia coli K12 (ATCC MC1061) transfected with pCGLS-1 assessed as decrease in cell viability at 25.6 to 51.2 ug/ml measured by NPN based fluorescence assay; assay type: functional, organism-based; conditions: dose 25.6-51.2 µg/ml
How it was run: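 At the end of the NPN outer membrane assay in E. coli K12, a 10 µL sample was spotted on an agar plate to assess bacterial viability.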

Structure (SMILES) | MIC (Bacillus subtilis [1]) | MIC (Escherichia coli [2]) | MIC (Staphylococcus aureus) | solubility [3] | selectivity ratio [4] | MIC (Bacillus subtilis [5]) | selectivity ratio [6] | selectivity ratio [7] | MIC (Pseudomonas aeruginosa) | EC50 (Erythrocyte) | selectivity ratio [8] | MIC (Escherichia coli [9]) | Activity (Escherichia coli [10]) | Activity (Escherichia coli [11]) | Activity (Bacillus subtilis [12]) | Activity (Bacillus subtilis [13]) | Activity (Escherichia coli [14]) | EC50 at 1 h [15] | Activity (Escherichia coli [16])
N=C(NCCCCCCNC(=N)NC(=N)Nc1ccc(Cl)cc1)NC(=N)Nc1ccc(Cl)cc1 [CHLORHEXIDINE] | 1.5 µg/mL (≈ 2.97 µM) | 1.5 µg/mL (≈ 2.97 µM) | – | – | – | – | – | – | – | – | – | – | – | – | – | – | – | – | –
N=C(N)NCCCN1C(=O)N(CCCNC(=N)N)C(=O)C(Cc2cc(C(F)(F)F)cc(C(F)(F)F)c2)(Cc2cc(C(F)(F)F)cc(C(F)(F)F)c2)C1=O.O=C(O)C(F)(F)F.O=C(O)C(F)(F)F | – | – | 4 µg/mL | < 1000 µg/mL | 111 | 2 µg/mL | 56 | 28 | 16 µg/mL | 445 µg/mL | 222 | 8 µg/mL | – | – | – | – | – | – | –
N=C(N)NCCCCN1C(=O)N(CCCCNC(=N)N)C(=O)C(Cc2ccc(C(F)(F)F)cc2)(Cc2cc(Br)cc(Br)c2)C1=O.O=C(O)C(F)(F)F.O=C(O)C(F)(F)F (stereo unspecified) | – | – | 2 µg/mL | – | 81 | 4 µg/mL | 81 | 10 | 16 µg/mL | – | 40 | 2 µg/mL | Dde | Dde | Active | Active | Active | 161 µg/mL | Active
Cl.Cl.N=C(N)NCCCN1C(=O)N(CCCNC(=N)N)C(=O)C(Cc2ccc(Br)c(Cl)c2)(Cc2ccc(Br)c(Cl)c2)C1=O | – | – | 0.5 µg/mL | < 1000 µg/mL | – | – | – | – | – | 291 µg/mL | – | 8 µg/mL | – | – | – | – | – | – | –
